Measurements published in ChEMBL document CHEMBL2150901, “Synthesis and biological activity of tricyclic cycloalkylimidazo-, pyrimido- and diazepinopurinediones” (Eur J Med Chem, 2011).
pKi: −log10 of the molar value. Active and inactive are the calls of the source. No cut-off for these calls is given here.

Legend:
[1] = test system: Mus musculus; test: Anticonvulsant activity in F1 albino mouse assessed as protection against maximal electroshock-induced seizures at 300 mg/kg, ip after 4 hrs; assay type: functional, organism-based; parameters: dose 300 mg/kg
Summary of the method: (§1)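 Male albino F-1 mice (18–25 g), groups of 1–5 (rotorod 2–8). Compound given ip as a suspension in 0.5% methylcellulose at 30, 100 and 300 mg/kg. Seizures by maximal electroshock or subcutaneous pentylenetetrazole; neurotoxicity by rotorod. Read at 0.5 and 4 h, with some at 0.25, 1 and 2 h. Value is the minimum active dose, with protected (or toxic)/tested animals.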

[2] = biological target: T1, Adenosine receptor A1 (Rattus norvegicus, UniProt P25099); test: Displacement of [3H]CCPA from adenosine A1 receptor in rat brain cortical membrane; assay type: cell membranes
T1 sequence (P25099 whole entry): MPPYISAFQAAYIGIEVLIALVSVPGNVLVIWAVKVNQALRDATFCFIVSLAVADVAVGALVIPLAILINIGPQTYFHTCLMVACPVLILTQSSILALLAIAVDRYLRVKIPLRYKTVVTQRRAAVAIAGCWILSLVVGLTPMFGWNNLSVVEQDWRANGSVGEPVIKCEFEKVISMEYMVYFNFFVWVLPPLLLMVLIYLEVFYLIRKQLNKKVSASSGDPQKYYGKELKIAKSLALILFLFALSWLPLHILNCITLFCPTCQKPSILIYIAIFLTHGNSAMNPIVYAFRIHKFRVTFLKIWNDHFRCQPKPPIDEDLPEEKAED

[3] = test system: Rattus norvegicus; test: Anticonvulsant activity in po dosed Sprague-Dawley albino rat assessed as protection against subcutaneous pentylenetetrazole-induced seizures; assay type: functional
[4] = test system: Mus musculus; test: Neurotoxicity in F1 albino mouse assessed as minimal motor impairment at 300 mg/kg, ip after 4 hrs by rotorod test; assay type: toxicity, organism-based; parameters: dose 300 mg/kg, route intraperitoneal; conditions: in vivo; summary of the method: as §1
[5] = test system: Rattus norvegicus; test: Anticonvulsant activity in po dosed Sprague-Dawley albino rat assessed as protection against maximal electroshock-induced seizures; assay type: functional
[6] = organism: Rattus norvegicus; test: Selectivity ratio of Ki for adenosine A1 receptor in rat brain cortical membrane to Ki for adenosine A2A receptor in rat brain striatal membrane; assay type: cell membranes
Summary of the method: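 Ki ratios from radioligand competition binding. Rat A1 used brain cortical membranes and rat A2A used brain striatal membranes. Human A1 and A2A used membranes of CHO cells expressing the receptors. A1 radioligand [³H]CCPA; A2A radioligand [³H]MSX-2. Potent compounds were tested at 6–7 concentrations spanning 3 orders of magnitude.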

[7] = test system: Rattus norvegicus; test: Neurotoxicity in Sprague-Dawley albino rat assessed as minimal motor impairment at 30 mg/kg, po after 1 hr by rotorod test; assay type: toxicity, organism-based; parameters: dose 30 mg/kg, route oral; conditions: in vivo
Summary of the method: (§2)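 Male Sprague-Dawley albino rats (100–150 g), groups of 4. Oral suspension in 0.5% methylcellulose/water. Protection assessed by maximal electroshock or subcutaneous pentylenetetrazole; motor impairment by rotorod. Time points 0.25–4 h. Value is protected (or toxic)/tested animals.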

[8] = test system: Mus musculus; test: Anticonvulsant activity in F1 albino mouse assessed as protection against maximal electroshock-induced seizures at 300 mg/kg, ip after 0.5 hrs; assay type: functional, organism-based; parameters: dose 300 mg/kg; summary of the method: as §1
[9] = test system: Mus musculus; test: Anticonvulsant activity in F1 albino mouse assessed as protection against subcutaneous pentylenetetrazole-induced seizures at 300 mg/kg, ip after 0.25 hrs; assay type: functional, organism-based; parameters: dose 300 mg/kg; summary of the method: as §1
[10] = test system: Mus musculus; test: Neurotoxicity in F1 albino mouse assessed as minimal motor impairment at 300 mg/kg, ip after 1 hr by rotorod test; assay type: toxicity, organism-based; parameters: dose 300 mg/kg, route intraperitoneal; conditions: in vivo; summary of the method: as §1
[11] = test system: Mus musculus; test: Anticonvulsant activity in F1 albino mouse assessed as protection against subcutaneous pentylenetetrazole-induced seizures at 300 mg/kg, ip after 4 hrs; assay type: functional, organism-based; parameters: dose 300 mg/kg; summary of the method: as §1
[12] = test system: Rattus norvegicus; test: Anticonvulsant activity in Sprague-Dawley albino rat assessed as protection against maximal electroshock-induced seizures at 30 mg/kg, po after 4 hrs; assay type: functional, organism-based; parameters: dose 30 mg/kg; summary of the method: as §2
[13] = test system: Mus musculus; test: Anticonvulsant activity in F1 albino mouse assessed as protection against subcutaneous pentylenetetrazole-induced seizures at 100 mg/kg, ip after 0.5 hrs; assay type: functional, organism-based; parameters: dose 100 mg/kg; summary of the method: as §1
[14] = test system: Mus musculus; test: Anticonvulsant activity in F1 albino mouse assessed as protection against maximal electroshock-induced seizures at 300 mg/kg, ip after 0.25 hrs; assay type: functional, organism-based; parameters: dose 300 mg/kg; summary of the method: as §1
[15] = test system: Rattus norvegicus; test: Anticonvulsant activity in Sprague-Dawley albino rat assessed as protection against maximal electroshock-induced seizures at 30 mg/kg, po after 0.5 hrs; assay type: functional, organism-based; parameters: dose 30 mg/kg; summary of the method: as §2
[16] = test system: Rattus norvegicus; test: Neurotoxicity in Sprague-Dawley albino rat assessed as minimal motor impairment at 30 mg/kg, po after 0.25 hrs by rotorod test; assay type: toxicity, organism-based; parameters: dose 30 mg/kg, route oral; conditions: in vivo; summary of the method: as §2
[17] = test system: Rattus norvegicus; test: Toxicity in Sprague-Dawley albino rat assessed as mortality following continuous seizures at >100 mg/kg, po; assay type: organism-based; conditions: in vivo
[18] = test system: Rattus norvegicus; test: Anticonvulsant activity in Sprague-Dawley albino rat assessed as protection against subcutaneous pentylenetetrazole-induced seizures at 50 mg/kg, po after 0.25 hrs; assay type: functional, organism-based; parameters: dose 50 mg/kg; summary of the method: as §2
[19] = test system: Rattus norvegicus; test: Neurotoxicity in Sprague-Dawley albino rat assessed as minimal motor impairment at 30 mg/kg, po after 0.5 hrs by rotorod test; assay type: toxicity, organism-based; parameters: dose 30 mg/kg, route oral; conditions: in vivo; summary of the method: as §2
[20] = test system: Rattus norvegicus; test: Anticonvulsant activity in Sprague-Dawley albino rat assessed as protection against maximal electroshock-induced seizures at 30 mg/kg, po after 1 hr; assay type: functional, organism-based; parameters: dose 30 mg/kg; summary of the method: as §2
[21] = test system: Mus musculus; test: Anticonvulsant activity in F1 albino mouse assessed as protection against maximal electroshock-induced seizures at 300 mg/kg, ip after 1 hr; assay type: functional, organism-based; parameters: dose 300 mg/kg; summary of the method: as §1
[22] = test system: Rattus norvegicus; test: Anticonvulsant activity in Sprague-Dawley albino rat assessed as protection against subcutaneous pentylenetetrazole-induced seizures at 50 mg/kg, po after 1 hr; assay type: functional, organism-based; parameters: dose 50 mg/kg; summary of the method: as §2
[23] = test system: Mus musculus; test: Anticonvulsant activity in F1 albino mouse assessed as protection against subcutaneous pentylenetetrazole-induced seizures at 300 mg/kg, ip after 1 hr; assay type: functional, organism-based; parameters: dose 300 mg/kg; summary of the method: as §1
[24] = test system: Rattus norvegicus; test: Anticonvulsant activity in Sprague-Dawley albino rat assessed as protection against subcutaneous pentylenetetrazole-induced seizures at 50 mg/kg, po after 0.5 hrs; assay type: functional, organism-based; parameters: dose 50 mg/kg; summary of the method: as §2
[25] = test system: Rattus norvegicus; test: Neurotoxicity in Sprague-Dawley albino rat assessed as minimal motor impairment at 30 mg/kg, po after 4 hrs by rotorod test; assay type: toxicity, organism-based; parameters: dose 30 mg/kg, route oral; conditions: in vivo
Summary of the method: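 Male Sprague-Dawley albino rats (100–150 g), groups of 4, dosed orally with a suspension in 0.5% methylcellulose/water. Neurotoxicity was scored as minimal motor impairment on the rotorod at 0.25, 0.5, 1 and 4 h. Results are reported as animals showing toxicity per animals tested.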

[26] = test system: Mus musculus; test: Neurotoxicity in F1 albino mouse assessed as minimal motor impairment at 300 mg/kg, ip after 0.25 hrs by rotorod test; assay type: toxicity, organism-based; parameters: dose 300 mg/kg, route intraperitoneal; conditions: in vivo; summary of the method: as §1
[27] = test system: Rattus norvegicus; test: Anticonvulsant activity in Sprague-Dawley albino rat assessed as protection against maximal electroshock-induced seizures at 30 mg/kg, po after 2 hrs; assay type: functional, organism-based; parameters: dose 30 mg/kg; summary of the method: as §2
[28] = biological target: Adenosine receptor A2a (Rattus norvegicus, UniProt P30543); test: Displacement of [3H]MSX-2 from adenosine A2A receptor in rat brain striatal membrane; assay type: cell membranes
[29] = test system: Rattus norvegicus; test: Anticonvulsant activity in Sprague-Dawley albino rat assessed as protection against subcutaneous pentylenetetrazole-induced seizures at 50 mg/kg, po after 4 hrs; assay type: functional, organism-based; parameters: dose 50 mg/kg; summary of the method: as §2
[30] = test system: Mus musculus; test: Neurotoxicity in F1 albino mouse assessed as minimal motor impairment at 300 mg/kg, ip after 0.5 hrs by rotorod test; assay type: toxicity, organism-based; parameters: dose 300 mg/kg, route intraperitoneal; conditions: in vivo; summary of the method: as §1
[31] = test system: Mus musculus; test: Anticonvulsant activity in F1 albino mouse assessed as protection against subcutaneous pentylenetetrazole-induced seizures at 300 mg/kg, ip after 0.5 hrs; assay type: functional, organism-based; parameters: dose 300 mg/kg; summary of the method: as §1
[32] = test system: Rattus norvegicus; test: Toxicity in Sprague-Dawley albino rat assessed as mortality following continuous seizures at 50 mg/kg, po after 0.25 hrs; assay type: organism-based; parameters: dose 50 mg/kg, route oral; conditions: in vivo
Summary of the method: (§3)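 Male Sprague-Dawley albino rats (100–150 g), in groups of 4, were given an oral suspension in 0.5% methylcellulose/water. The event recorded was death following continuous seizures, given as animals affected per animals tested.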

[33] = test system: Rattus norvegicus; test: Toxicity in Sprague-Dawley albino rat assessed as mortality following continuous seizures at 50 mg/kg, po after 0.5 hrs; assay type: organism-based; parameters: dose 50 mg/kg, route oral; conditions: in vivo; summary of the method: as §3
[34] = test system: Rattus norvegicus; test: Toxicity in Sprague-Dawley albino rat assessed as mortality following continuous seizures at 50 mg/kg, po after 1 hr; assay type: organism-based; parameters: dose 50 mg/kg, route oral; conditions: in vivo; summary of the method: as §3
[35] = test system: Rattus norvegicus; test: Anticonvulsant activity in Sprague-Dawley albino rat assessed as protection against subcutaneous pentylenetetrazole-induced seizures at 50 mg/kg, po after 2 hrs; assay type: functional, organism-based; parameters: dose 50 mg/kg; summary of the method: as §2
[36] = test system: Mus musculus; test: Anticonvulsant activity in F1 albino mouse assessed as protection against subcutaneous pentylenetetrazole-induced seizures at 100 mg/kg, ip after 0.25 hrs; assay type: functional, organism-based; parameters: dose 100 mg/kg; summary of the method: as §1
[37] = test system: Mus musculus; test: Anticonvulsant activity in F1 albino mouse assessed as protection against subcutaneous pentylenetetrazole-induced seizures at 100 mg/kg, ip after 1 hr; assay type: functional, organism-based; parameters: dose 100 mg/kg; summary of the method: as §1
[38] = test system: Rattus norvegicus; test: Toxicity in Sprague-Dawley albino rat assessed as mortality following continuous seizures at 50 mg/kg, po after 4 hrs; assay type: organism-based; parameters: dose 50 mg/kg, route oral; conditions: in vivo; summary of the method: as §3
[39] = test system: Rattus norvegicus; test: Anticonvulsant activity in po dosed Sprague-Dawley albino rat assessed as protection against subcutaneous pentylenetetrazole-induced seizures after 0.25 hrs; assay type: functional

Sequence of Adenosine receptor A2a (P30543 whole entry): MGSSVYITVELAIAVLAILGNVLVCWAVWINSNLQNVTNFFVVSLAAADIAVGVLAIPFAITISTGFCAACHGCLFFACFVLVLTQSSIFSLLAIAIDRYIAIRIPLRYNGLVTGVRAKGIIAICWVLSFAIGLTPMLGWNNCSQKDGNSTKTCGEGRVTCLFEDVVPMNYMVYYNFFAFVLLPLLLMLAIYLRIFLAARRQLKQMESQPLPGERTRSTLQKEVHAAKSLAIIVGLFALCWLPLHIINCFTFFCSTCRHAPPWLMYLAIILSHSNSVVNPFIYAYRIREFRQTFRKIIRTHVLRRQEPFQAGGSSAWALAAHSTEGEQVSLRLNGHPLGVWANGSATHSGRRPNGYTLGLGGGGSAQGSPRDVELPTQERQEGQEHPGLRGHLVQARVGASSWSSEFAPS

Row | Structure (SMILES) | Activity [1] | pKi [2] | Activity [4] | Ratio Ki [6] | Activity [7] | Activity [8] | Activity [10] | Activity [11] | Activity [12] | Activity [14] | Activity [15] | Activity [16] | Activity [18] | Activity [19] | Activity [20] | Activity [21] | Activity [25] | Activity [26] | Activity [27] | pKi [28] | other results
1 | Cn1c(=O)c2c(nc3n2CCCCN3CC2CCCCC2)n(C)c1=O | inactive | 5.29 | Non-toxic | 1 | Non-toxic | Active | Non-toxic | inactive | inactive | inactive | inactive | Non-toxic | inactive | Non-toxic | inactive | inactive | Non-toxic | Non-toxic | inactive | 5.46 | ED50 [3]: > 100 mg/kg; ED50 [5]: > 250 mg/kg; Activity [9]: inactive; Activity [13]: Active; Activity [17]: Toxic; Activity [22]: inactive; Activity [23]: inactive; Activity [24]: Active; Activity [29]: inactive; Activity [30]: Non-toxic
2 | CC1CCC(N2CCCCn3c2nc2c3c(=O)n(C)c(=O)n2C)CC1 (mixture of isomers) | inactive | 5.46 | Non-toxic | 4 | Non-toxic | inactive | Non-toxic | inactive | inactive | inactive | inactive | Non-toxic | inactive | Non-toxic | inactive | inactive | Non-toxic | Non-toxic | inactive | 6.08 | Activity [31]: Active; Activity [32]: Toxic; Activity [33]: Toxic; Activity [34]: Toxic; Activity [35]: inactive; Activity [36]: Active; Activity [37]: Active; Activity [38]: Toxic; Activity [30]: Non-toxic
3 | Cn1c(=O)c2c(nc3n2CCCN3CC2CCCCC2)n(C)c1=O | inactive | 5.60 | Non-toxic | 4 | Non-toxic | inactive | Non-toxic | inactive | inactive | inactive | inactive | Non-toxic | Active | Non-toxic | inactive | inactive | Non-toxic | Non-toxic | inactive | 6.21 | Activity [31]: Active; Activity [35]: inactive; Activity [22]: Active; Activity [24]: Active; Activity [36]: Active; Activity [37]: inactive; Activity [29]: Active; Activity [30]: Non-toxic; ED50 [39]: > 200 mg/kg
